Measurements from ChEMBL document CHEMBL5705890, “Antitumor activity of an allosteric inhibitor of centromere-associated protein-E” (Proc Natl Acad Sci U S A, 2010).

Tests used:
[1] = system: NCI-H2052; experiment: Anticancer activity against human NCI-H2052 cells assessed as cell growth inhibition measured after 72 hrs by DAPI staining based analysis; type: functional
[2] = system: Raji; experiment: Anticancer activity against human Raji cells assessed as cell doubling measured for 72 hrs by DAPI staining based analysis; type: functional
[3] = system: SNU-398; experiment: Anticancer activity against human SNU-398 cells assessed as cell doubling measured for 72 hrs by DAPI staining based analysis; type: functional
[4] = system: DBTRG-05MG; experiment: Anticancer activity against human DBTRG-05MG cells assessed as cell doubling measured for 72 hrs by DAPI staining based analysis; type: functional
[5] = system: MC-CAR; experiment: Anticancer activity against human MC-CAR cells assessed as cell growth inhibition measured after 72 hrs by DAPI staining based analysis; type: functional
[6] = system: 639-V; experiment: Anticancer activity against human 639-V cells assessed as cell growth inhibition measured after 72 hrs by DAPI staining based analysis; type: functional
Procedure, shortened: (§1)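 Cells were seeded and, after 24 h, DNA content was read as T0. Cells were then exposed to varying drug concentrations for a further 72 h (T72). Fixed cells were DAPI-stained and DNA content measured by automated imaging. T72 values were normalized to T0. GI50 is the concentration giving 50% growth inhibition between T0 and Ymax, obtained by curve fitting.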

[7] = system: NCI-H1299; experiment: Antitumor activity against human NCI-H1299 cells in xenograft model assessed as difference between median time to endpoint time of treated versus control group at 125 mg/kg; type: functional
[8] = system: RPMI-6666; experiment: Anticancer activity against human RPMI-6666 cells assessed as cell doubling measured for 72 hrs by DAPI staining based analysis; type: functional
[9] = system: RXF 393; experiment: Anticancer activity against human RXF 393 cells assessed as cell growth inhibition measured after 72 hrs by DAPI staining based analysis; type: functional
[10] = system: OVCAR-3; experiment: Anticancer activity against human OVCAR-3 cells assessed as cell growth inhibition measured after 72 hrs by DAPI staining based analysis; type: functional
[11] = system: COLO 205; experiment: Antitumor activity against human COLO 205 cells in xenograft model assessed as difference between median time to endpoint time of treated versus control group at 62.5 mg/kg; type: functional
[12] = system: HCT-8; experiment: Anticancer activity against human HCT-8 cells assessed as cell doubling measured for 72 hrs by DAPI staining based analysis; type: functional
[13] = system: NCI-H1299; experiment: Antitumor activity against human NCI-H1299 cells in xenograft model assessed as tumor growth delay at 62.5 mg/kg relative to control; type: functional
[14] = system: HOS; experiment: Anticancer activity against human HOS cells assessed as cell growth inhibition measured after 72 hrs by DAPI staining based analysis; type: functional
[15] = system: HMCB cell line; experiment: Anticancer activity against human HMCB cells assessed as cell growth inhibition measured after 72 hrs by DAPI staining based analysis; type: functional
[16] = system: RL; experiment: Anticancer activity against human RL cells assessed as cell growth inhibition measured after 72 hrs by DAPI staining based analysis; type: functional
[17] = system: A549; experiment: Anticancer activity against human A549 cells assessed as cell doubling measured for 72 hrs by DAPI staining based analysis; type: functional
[18] = Anticancer activity against human RDES cells assessed as cell growth inhibition measured after 72 hrs by DAPI staining based analysis; type: functional; conditions: RD-ES
[19] = system: BPH-1; experiment: Anticancer activity against human BPH-1 cells assessed as cell doubling measured for 72 hrs by DAPI staining based analysis; type: functional
[20] = system: BV-173; experiment: Anticancer activity against human BV-173 cells assessed as cell growth inhibition measured after 72 hrs by DAPI staining based analysis; type: functional
Procedure, shortened: (§2)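 Cells were seeded, and DNA content at 24 h after seeding (T0) was read by imaging of fixed, DAPI-stained cells. Cells were then exposed to a range of drug concentrations for a further 72 h (T72) and DNA content was read again. T72 values were normalized to T0, and GI50 was taken from curve fits as the concentration giving 50% growth inhibition relative to T0 and Ymax.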

[21] = system: C-4-II; experiment: Anticancer activity against human C-4-II cells assessed as cell growth inhibition measured after 72 hrs by DAPI staining based analysis; type: functional; procedure, shortened: as §2
[22] = system: SF-295; experiment: Anticancer activity against human SF-295 cells assessed as cell growth inhibition measured after 72 hrs by DAPI staining based analysis; type: functional
[23] = system: KATO III stomach cancer cell line; experiment: Anticancer activity against human KATO III stomach cancer cell line cells assessed as cell doubling measured for 72 hrs by DAPI staining based analysis; type: functional
[24] = system: HOP-62; experiment: Anticancer activity against human HOP-62 cells assessed as cell doubling measured for 72 hrs by DAPI staining based analysis; type: functional
[25] = system: 5637; experiment: Anticancer activity against human 5637 cells assessed as cell growth inhibition measured after 72 hrs by DAPI staining based analysis; type: functional; procedure, shortened: as §1
[26] = system: CHL-1; experiment: Anticancer activity against human CHL-1 cells assessed as cell doubling measured for 72 hrs by DAPI staining based analysis; type: functional
[27] = system: U2OS; experiment: Anticancer activity against human U2OS cells assessed as cell growth inhibition measured after 72 hrs by DAPI staining based analysis; type: functional
[28] = system: OVCAR-8; experiment: Anticancer activity against human OVCAR-8 cells assessed as cell growth inhibition measured after 72 hrs by DAPI staining based analysis; type: functional
[29] = system: NCI-H157; experiment: Anticancer activity against human NCI-H157 cells assessed as cell growth inhibition measured after 72 hrs by DAPI staining based analysis; type: functional
[30] = target: Centromere-associated protein E (Homo sapiens, UniProt Q02224, I182L/K184T/T183A); experiment: Binding affinity to human CENP-E I182L/T183A/K184T mutant assessed as inhibition constant
Chain of Centromere-associated protein E (Q02224 whole entry I182L/T183A/K184T): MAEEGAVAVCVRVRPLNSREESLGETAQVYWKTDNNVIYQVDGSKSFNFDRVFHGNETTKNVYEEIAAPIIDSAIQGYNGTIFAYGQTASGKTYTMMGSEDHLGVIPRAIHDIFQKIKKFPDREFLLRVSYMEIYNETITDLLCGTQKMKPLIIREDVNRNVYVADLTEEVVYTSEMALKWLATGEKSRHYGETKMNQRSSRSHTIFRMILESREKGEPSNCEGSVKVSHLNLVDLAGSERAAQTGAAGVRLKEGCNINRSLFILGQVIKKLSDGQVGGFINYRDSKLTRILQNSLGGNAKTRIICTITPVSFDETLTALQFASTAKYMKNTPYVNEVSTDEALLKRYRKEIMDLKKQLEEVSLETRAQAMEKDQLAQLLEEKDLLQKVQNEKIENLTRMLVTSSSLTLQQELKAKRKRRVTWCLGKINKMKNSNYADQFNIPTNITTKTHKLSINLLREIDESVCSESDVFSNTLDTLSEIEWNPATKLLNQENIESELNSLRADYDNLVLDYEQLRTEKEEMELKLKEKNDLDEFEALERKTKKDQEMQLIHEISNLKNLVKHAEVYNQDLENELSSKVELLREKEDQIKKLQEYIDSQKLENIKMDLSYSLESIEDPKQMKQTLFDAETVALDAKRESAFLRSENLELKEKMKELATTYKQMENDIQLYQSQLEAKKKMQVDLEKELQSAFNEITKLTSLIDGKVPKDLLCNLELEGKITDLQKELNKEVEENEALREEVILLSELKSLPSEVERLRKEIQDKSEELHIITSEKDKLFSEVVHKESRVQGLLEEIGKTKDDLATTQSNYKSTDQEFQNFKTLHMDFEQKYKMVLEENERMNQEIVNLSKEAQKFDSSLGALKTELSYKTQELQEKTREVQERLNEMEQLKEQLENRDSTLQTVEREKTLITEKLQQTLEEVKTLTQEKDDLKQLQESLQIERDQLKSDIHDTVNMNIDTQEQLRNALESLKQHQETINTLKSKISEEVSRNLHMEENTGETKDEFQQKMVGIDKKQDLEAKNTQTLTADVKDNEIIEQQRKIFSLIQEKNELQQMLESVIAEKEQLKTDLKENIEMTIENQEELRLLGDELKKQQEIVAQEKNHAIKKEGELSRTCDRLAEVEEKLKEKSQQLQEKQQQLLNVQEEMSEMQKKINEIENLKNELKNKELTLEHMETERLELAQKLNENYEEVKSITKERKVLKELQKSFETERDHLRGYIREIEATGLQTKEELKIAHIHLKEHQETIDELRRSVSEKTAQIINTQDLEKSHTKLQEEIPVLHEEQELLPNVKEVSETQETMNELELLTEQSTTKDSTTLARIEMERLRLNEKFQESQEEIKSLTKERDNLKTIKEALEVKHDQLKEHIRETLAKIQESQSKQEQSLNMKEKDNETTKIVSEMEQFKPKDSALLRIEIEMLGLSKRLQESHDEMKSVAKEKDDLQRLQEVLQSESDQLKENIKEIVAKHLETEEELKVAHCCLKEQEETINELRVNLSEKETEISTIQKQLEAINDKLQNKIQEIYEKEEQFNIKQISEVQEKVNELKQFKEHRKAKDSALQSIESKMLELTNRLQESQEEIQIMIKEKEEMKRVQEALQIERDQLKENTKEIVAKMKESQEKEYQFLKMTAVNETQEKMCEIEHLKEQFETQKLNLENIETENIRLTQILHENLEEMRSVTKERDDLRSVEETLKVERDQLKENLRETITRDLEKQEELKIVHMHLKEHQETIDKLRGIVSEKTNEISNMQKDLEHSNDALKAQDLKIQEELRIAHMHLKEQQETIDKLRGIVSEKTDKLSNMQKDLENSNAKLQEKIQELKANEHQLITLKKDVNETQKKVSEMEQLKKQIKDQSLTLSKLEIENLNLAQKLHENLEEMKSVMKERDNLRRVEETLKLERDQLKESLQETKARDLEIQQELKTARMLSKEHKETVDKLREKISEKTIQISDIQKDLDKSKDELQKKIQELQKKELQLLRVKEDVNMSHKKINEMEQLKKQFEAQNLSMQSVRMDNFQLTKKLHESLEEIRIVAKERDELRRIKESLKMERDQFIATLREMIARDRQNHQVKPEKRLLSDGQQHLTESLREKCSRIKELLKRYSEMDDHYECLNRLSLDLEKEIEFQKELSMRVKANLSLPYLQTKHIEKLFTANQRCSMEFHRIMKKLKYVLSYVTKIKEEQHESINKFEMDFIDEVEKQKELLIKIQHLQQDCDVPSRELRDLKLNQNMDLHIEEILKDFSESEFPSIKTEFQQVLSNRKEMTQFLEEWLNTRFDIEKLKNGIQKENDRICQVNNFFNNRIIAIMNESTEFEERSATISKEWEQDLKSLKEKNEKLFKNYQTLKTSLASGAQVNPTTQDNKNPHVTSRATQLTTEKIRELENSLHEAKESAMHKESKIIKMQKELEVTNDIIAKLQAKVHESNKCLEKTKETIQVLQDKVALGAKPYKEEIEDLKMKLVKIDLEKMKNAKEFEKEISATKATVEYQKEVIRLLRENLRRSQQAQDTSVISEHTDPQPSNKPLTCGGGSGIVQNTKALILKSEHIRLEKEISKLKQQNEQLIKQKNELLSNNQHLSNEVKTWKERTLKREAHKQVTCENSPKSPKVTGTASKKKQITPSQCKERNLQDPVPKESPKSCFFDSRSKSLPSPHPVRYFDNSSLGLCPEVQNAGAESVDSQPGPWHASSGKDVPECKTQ

[31] = system: Detroit 562; experiment: Anticancer activity against human Detroit 562 cells assessed as cell growth inhibition measured after 72 hrs by DAPI staining based analysis; type: functional
Procedure, shortened: (§3)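 Cells seeded, DAPI-stained DNA content of fixed cells read by imaging 24 h after seeding (T0), and again after a further 72 h exposure to a range of drug concentrations (T72). T72 values were normalized to T0. Curve fits gave the concentration producing 50% growth inhibition relative to T0 and Ymax (GI50).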

[32] = system: EFM-19; experiment: Anticancer activity against human EFM-19 cells assessed as cell growth inhibition measured after 72 hrs by DAPI staining based analysis; type: functional; procedure, shortened: as §3
[33] = system: A549; experiment: Antitumor activity against human A549 cells in xenograft model assessed as tumor growth delay at 125 mg/kg relative to control; type: functional
[34] = system: A204; experiment: Anticancer activity against human A204 cells assessed as cell doubling measured for 72 hrs by DAPI staining based analysis; type: functional
[35] = system: NCI-H460; experiment: Antitumor activity against human NCI-H460 cells in xenograft model assessed as tumor growth delay at 62.5 mg/kg relative to control; type: functional
[36] = system: Y79; experiment: Anticancer activity against human Y79 cells assessed as cell growth inhibition measured after 72 hrs by DAPI staining based analysis; type: functional
[37] = system: NCI-H146; experiment: Anticancer activity against human NCI-H146 cells assessed as cell growth inhibition measured after 72 hrs by DAPI staining based analysis; type: functional
[38] = system: SW756; experiment: Anticancer activity against human SW756 cells assessed as cell growth inhibition measured after 72 hrs by DAPI staining based analysis; type: functional
[39] = system: LOX IMVI; experiment: Anticancer activity against human LOX IMVI cells assessed as cell doubling measured for 72 hrs by DAPI staining based analysis; type: functional

GI50 [1]: 44 nM
GI50 [10]: 42 nM
GI50 [27]: 45 nM
GI50 [28]: 50 nM
GI50 [29]: 37 nM
Ki [30]: 64 nM
GI50 [37]: 5230 nM
GI50 [38]: 35 nM
SMILES: CC(C)Oc1ccc(C(=O)N[C@H](CNC(=O)CN(C)C)Cc2ccc(-c3cn4cccc([C@H](C)O)c4n3)cc2)cc1Cl [GSK-923295A]
Activity [2]: 3.26
Activity [3]: 2.53
Activity [4]: 1.33
GI50 [5]: 86 nM
GI50 [6]: 27 nM
Time [7]: 16.8 days
Activity [8]: 1.99
GI50 [9]: 32 nM
Time [11]: 24.9 days
Activity [12]: 4.26
Activity [13]: 15%
GI50 [14]: 27 nM
GI50 [15]: 25 nM
GI50 [16]: 37 nM
Activity [17]: 3.53
GI50 [18]: 63 nM
Activity [19]: 2.08
GI50 [20]: 56 nM
GI50 [21]: 46 nM
GI50 [22]: 35 nM
Activity [23]: 2.02
Activity [24]: 1.82
GI50 [25]: 23 nM
Activity [26]: 3.27
GI50 [31]: 35 nM
GI50 [32]: 28 nM
Activity [33]: 73%
Activity [34]: 1.46
Activity [35]: 87%
GI50 [36]: 70 nM
Activity [39]: 2.32
